In ChEMBL document CHEMBL3870351, “Synthesis of 2-methyl-1,4-naphthoquinones with higher gamma-glutamyl carboxylase activity than MK-4 both in vitro and in vivo” (Bioorg Med Chem Lett, 2017):
The source made the active and inactive calls. No cut-off for these calls is given here.

Columns and labels:
[1] = Cytotoxicity against human MG63 cells assessed as decrease in cell viability up to 500 nM by MTT assay; assay type: toxicity, cell-based; settings: mg-63
Procedure, shortened: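 MG63 cells; cell viability measured with compounds at concentrations up to 500 nM.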

[2] = target: T1, Vitamin K-dependent gamma-carboxylase (Homo sapiens) (UniProt P38435); test: Activation of gamma-glutamyl carboxylase in human MG63 cells assessed as reduction in un-carboxylated osteocalcin level at 50 nM after 72 hrs by enzyme immuno assay; assay type: cell-based; settings: MG-63
T1 sequence (whole entry): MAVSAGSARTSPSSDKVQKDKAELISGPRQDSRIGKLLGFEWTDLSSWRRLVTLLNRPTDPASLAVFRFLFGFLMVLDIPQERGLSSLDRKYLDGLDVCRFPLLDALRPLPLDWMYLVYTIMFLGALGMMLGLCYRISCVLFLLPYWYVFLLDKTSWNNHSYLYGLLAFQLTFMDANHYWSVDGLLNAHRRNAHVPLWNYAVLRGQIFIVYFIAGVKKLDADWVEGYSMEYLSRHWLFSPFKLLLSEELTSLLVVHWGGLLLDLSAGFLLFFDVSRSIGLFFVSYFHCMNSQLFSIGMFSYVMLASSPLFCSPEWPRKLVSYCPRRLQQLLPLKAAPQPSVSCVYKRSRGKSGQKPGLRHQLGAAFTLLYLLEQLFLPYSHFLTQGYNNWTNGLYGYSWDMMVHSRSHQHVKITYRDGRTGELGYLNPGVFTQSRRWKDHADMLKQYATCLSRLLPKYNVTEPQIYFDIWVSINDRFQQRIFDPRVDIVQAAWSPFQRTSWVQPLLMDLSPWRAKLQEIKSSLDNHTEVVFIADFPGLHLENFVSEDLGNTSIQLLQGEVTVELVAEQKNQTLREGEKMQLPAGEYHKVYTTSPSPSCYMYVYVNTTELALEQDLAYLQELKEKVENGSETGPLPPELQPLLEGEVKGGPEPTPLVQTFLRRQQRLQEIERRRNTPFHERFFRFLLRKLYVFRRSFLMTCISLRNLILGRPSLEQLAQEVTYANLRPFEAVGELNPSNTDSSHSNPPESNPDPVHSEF
Procedure, shortened: (§1)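 Human osteosarcoma MG63 cells; uncarboxylated (ucOC) and carboxylated (cOC) osteocalcin measured in culture media/supernatants; untreated controls received no vitamin K or analogue; run in triplicate.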

[3] = target: T1, Vitamin K-dependent gamma-carboxylase (Homo sapiens); test: Activation of gamma-glutamyl carboxylase in human MG63 cells assessed as increase in carboxylated osteocalcin level at 50 nM after 72 hrs by enzyme immuno assay; assay type: cell-based; settings: MG-63; procedure, shortened: as §1
[4] = species: Rattus norvegicus; test: Restoration of prothrombin activity in vitamin-K deficient diet fed Wistar-Kyoto rat assessed as plasma prothrombin level at 5 ug/g of food for 2 days by one-stage PT-based clotting assay (reference value: 60%); assay type: functional
[5] = species: Rattus norvegicus; test: Toxicity in vitamin-K deficient diet fed Wistar-Kyoto rat assessed as change in body weight at 0.5 ug/g of food for 5 days; assay type: organism-based; settings: in vivo, po, 120 h
[6] = species: Rattus norvegicus; test: Toxicity in vitamin-K deficient diet fed Wistar-Kyoto rat assessed as change in body weight at 5 ug/g of food for 2 to 5 days; assay type: organism-based; settings: in vivo, po
[7] = species: Rattus norvegicus; test: Restoration of prothrombin activity in vitamin-K deficient diet fed Wistar-Kyoto rat assessed as plasma prothrombin level at 5 ug/g of food for 5 days by one-stage PT-based clotting assay (reference value: 60%); assay type: functional

Row | Activity [2] | Activity [3] | SMILES | Activity [1] | also measured
1 |  |  | CCOC(=O)Cc1c(C)c(OC)c2ccccc2c1OC | Non-Toxic | 
2 | Active | Active | CC1=C(CC(=O)O)C(=O)c2ccccc2C1=O | Non-Toxic | 
3 |  |  | COc1c(C)c(Br)c(OC)c2ccccc12 | Non-Toxic | 
4 | Active | Active | CCOC(=O)CC1=C(C)C(=O)c2ccccc2C1=O | Non-Toxic | 
5 | Active | Active | CCCCCCCCCCCCCCNC(=O)CC1=C(C)C(=O)c2ccccc2C1=O | Non-Toxic | Activity [4]: 107%; Activity [5]: Non-Toxic; Activity [6]: Non-Toxic; Activity [7]: 106%
6 | Active | Active | CCCCCCCCCCCCCCCCNC(=O)CC1=C(C)C(=O)c2ccccc2C1=O | Non-Toxic | 
7 | Active | Active | COc1c(C)c(CC(=O)O)c(OC)c2ccccc12 | Non-Toxic | 
8 | Active | Active | CC(C)=CCC/C(C)=C/CC/C(C)=C/CC/C(C)=C/CC1=C(C)C(=O)c2ccccc2C1=O |  | 
9 |  |  | CC1=C(Br)C(=O)c2ccccc2C1=O | Non-Toxic | 
10 |  |  | CC1=CC(=O)c2ccccc2C1=O [MENADIONE] | Non-Toxic | 
11 | Active |  | CCCCCCCCCCCCCCCCCNC(=O)CC1=C(C)C(=O)c2ccccc2C1=O | Non-Toxic | 
12 | Active |  | CCCCCCCCCCCCCCCCCCNC(=O)CC1=C(C)C(=O)c2ccccc2C1=O | Non-Toxic | 
